Experimental data from ChEMBL document CHEMBL6092210, “Synthesis, in vitro and in vivo biological evaluation of novel dual compounds targeting both acetylcholinesterase and serotonergic 5-HT4 receptors with potential interest in the treatment of Alzheimer's disease” (Eur J Med Chem, 2024).

Columns and labels:
Acetylcholinesterase [1] = biological target: T1, Acetylcholinesterase (Homo sapiens, UniProt P22303); experiment: Inhibition of recombinant human erythrocyte AChE using acetyl-or butyrylthiocholine iodide as substrate preincubated for 5 mins followed by substrate addition and measured every min for 10 mins by Ellman's method
[2] = biological target: T2, 5-hydroxytryptamine receptor 4 (Homo sapiens, UniProt Q13639); experiment: Inhibition of human recombinant 5HT4 receptor at 1 x 10^-6M incubated for 60 mins relative to control; conditions: dose 1.0 10^-6M
Method in brief: (§1)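 Membranes (2.5 μg protein) from a stable recombinant line expressing h5-HT4(b) receptor. Incubated in duplicate at 25 °C for 60 min with 0.2 nM [3H]-GR113808 in 25 mM Tris pH 7.4, with drug at 10^-6 or 10^-8 M. GF/C filtration; non-specific binding defined with 30 μM serotonin. Ki from five-point inhibition curves, ± SD.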

[3] = biological target: T2, 5-hydroxytryptamine receptor 4; experiment: Inhibition of human recombinant 5HT4 receptor at 1 x 10^-8M incubated for 60 mins relative to control; conditions: dose 1.0 10^-8M; method in brief: as §1
[4] = biological target: T2, 5-hydroxytryptamine receptor 4; experiment: Binding affinity to human recombinant 5HT4 receptor assessed as inhibition constant incubated for 60 mins
Acetylcholinesterase [5] = biological target: T1, Acetylcholinesterase; experiment: Inhibition of recombinant human erythrocyte AChE using acetyl-or butyrylthiocholine iodide as substrate at 1 x 10^-6M preincubated for 5 mins followed by substrate addition and measured every min for 10 mins by Ellman's method relative to control; conditions: dose 1.0 10^-6M, time 15.0 min
Method in brief: (§2)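 AChE from human erythrocytes (0.05 U final) or recombinant AChE (0.025 U final), diluted in 20 mM HEPES pH 8 with 0.1 % Triton X-100, in an Ellman assay. DTNB is 0.3 mM in phosphate buffer pH 7.4 and compound is in DMSO. Enzyme and compound are preincubated 5 min at 25 °C. Reaction starts with 1 mM acetylthiocholine iodide solution.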

Acetylcholinesterase [6] = biological target: T1, Acetylcholinesterase; experiment: Inhibition of recombinant human erythrocyte AChE using acetyl-or butyrylthiocholine iodide as substrate at 1 x 10^-5M preincubated for 5 mins followed by substrate addition and measured every min for 10 mins by Ellman's method relative to control; conditions: dose 1.0 10^-5M, time 15.0 min; method in brief: as §2
[7] = biological target: T2, 5-hydroxytryptamine receptor 4; experiment: Partial agonist activity at human recombinant 5HT4 receptor at 1 x 10^-8M incubated for 60 mins relative to control; format: functional; conditions: filed as partial agonist, dose 1.0 10^-8M
[8] = biological target: T2, 5-hydroxytryptamine receptor 4; experiment: Partial agonist activity at human recombinant 5HT4 receptor at 1 x 10^-6M incubated for 60 mins relative to control; format: functional; conditions: filed as partial agonist, dose 1.0 10^-6M
[9] = biological target: Acetylcholinesterase (Electrophorus electricus) (UniProt O42275); experiment: Displacement of propidium iodide from electric eel AChE 1 x 10^-5M relative to control; conditions: dose 1.0 10^-5M
[10] = biological target: T2, 5-hydroxytryptamine receptor 4; experiment: Partial agonist activity at human recombinant 5HT4 receptor expressed in […] cells assessed as cAMP accumulation by measuring maximum efficacy in presence of serotonin by HTRF analysis relative to control; format: functional, cell-based; conditions: filed as partial agonist
Method in brief: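 COS-7 cells grown in DMEM with 10 % dialyzed FCS and transiently transfected with HA-tagged h5-HT4R, then plated at 16,000 cells/well. At 24 h, cells were exposed for 10 min at 37 °C to 5-HT4 ligands in HEPES-buffered saline containing 0.1 % BSA and 0.1 mM RO-20-1724. Cells were lysed with 0.1 % Triton X-100 and cAMP measured by HTRF.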

[11] = biological target: T2, 5-hydroxytryptamine receptor 4; experiment: Partial agonist activity at human recombinant 5HT4 receptor transiently transfected in […] cells using p-nitrophenyl phosphate disodium hexahydrate as substrate assessed as induction of sAPPalpha release by measuring maximum efficacy incubated for 30 mins by microplate reader analysis relative to control; format: functional, cell-based
Method in brief: (§3)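 COS-7 cells co-transfected with FLG-tagged h5-HT4 receptor and SEAP-tagged mouse APP695, seeded at 300,000 cells/well. At 24 h, cells were exposed to drug for 30 min. Supernatants were collected and secreted SEAP activity read colorimetrically with p-nitrophenyl phosphate as substrate.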

[12] = biological target: T2, 5-hydroxytryptamine receptor 4; experiment: Partial agonist activity at human recombinant 5HT4 receptor transiently transfected in […] cells using p-nitrophenyl phosphate disodium hexahydrate as substrate assessed as induction of sAPPalpha release incubated for 30 mins by microplate reader analysis; format: functional, cell-based; conditions: filed as partial agonist; method in brief: as §3
[13] = biological target: Cholinesterase (Equus caballus) (UniProt P81908); experiment: Inhibition of equine serum BuChE using Acetyl and butyrylthiocholine iodide as substrate at 1 x 10^-5M preincubated for 5 mins followed by substrate addition and measured every min for 10 mins by Ellman's method relative to control; conditions: dose 1.0 10^-5M, time 15.0 min
Sequence of Cholinesterase (Equus caballus) (P81908 whole entry): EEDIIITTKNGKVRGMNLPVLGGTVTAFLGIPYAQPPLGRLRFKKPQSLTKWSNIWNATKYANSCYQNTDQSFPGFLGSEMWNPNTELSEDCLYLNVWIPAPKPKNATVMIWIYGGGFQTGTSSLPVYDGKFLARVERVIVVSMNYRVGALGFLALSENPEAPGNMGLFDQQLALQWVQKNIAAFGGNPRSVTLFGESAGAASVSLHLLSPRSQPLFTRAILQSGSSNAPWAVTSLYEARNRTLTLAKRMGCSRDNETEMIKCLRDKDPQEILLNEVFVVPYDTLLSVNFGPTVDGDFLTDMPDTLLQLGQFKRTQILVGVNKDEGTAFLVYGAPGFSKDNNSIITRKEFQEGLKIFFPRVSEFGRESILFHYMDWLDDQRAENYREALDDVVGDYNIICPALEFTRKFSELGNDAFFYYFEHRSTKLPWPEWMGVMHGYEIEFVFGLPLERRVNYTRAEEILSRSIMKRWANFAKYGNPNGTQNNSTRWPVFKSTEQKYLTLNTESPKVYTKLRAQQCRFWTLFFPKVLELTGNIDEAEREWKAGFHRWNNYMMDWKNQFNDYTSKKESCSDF

T1 sequence (P22303 whole entry): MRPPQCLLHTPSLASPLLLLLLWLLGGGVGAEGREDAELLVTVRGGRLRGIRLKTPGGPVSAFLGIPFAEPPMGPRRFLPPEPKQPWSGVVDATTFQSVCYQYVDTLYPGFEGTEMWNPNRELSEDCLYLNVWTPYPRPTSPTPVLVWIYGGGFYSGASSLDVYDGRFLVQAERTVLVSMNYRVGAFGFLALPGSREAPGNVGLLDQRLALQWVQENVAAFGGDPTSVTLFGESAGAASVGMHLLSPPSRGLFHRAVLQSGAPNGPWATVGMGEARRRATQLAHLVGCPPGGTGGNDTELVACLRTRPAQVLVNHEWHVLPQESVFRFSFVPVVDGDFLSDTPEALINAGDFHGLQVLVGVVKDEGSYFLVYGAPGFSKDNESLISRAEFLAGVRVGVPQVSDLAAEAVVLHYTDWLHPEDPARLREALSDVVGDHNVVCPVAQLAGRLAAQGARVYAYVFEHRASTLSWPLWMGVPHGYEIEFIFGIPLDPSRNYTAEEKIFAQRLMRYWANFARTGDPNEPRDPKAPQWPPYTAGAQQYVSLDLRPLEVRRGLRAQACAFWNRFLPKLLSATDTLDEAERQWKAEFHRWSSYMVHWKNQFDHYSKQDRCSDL
T2 sequence (Q13639 whole entry): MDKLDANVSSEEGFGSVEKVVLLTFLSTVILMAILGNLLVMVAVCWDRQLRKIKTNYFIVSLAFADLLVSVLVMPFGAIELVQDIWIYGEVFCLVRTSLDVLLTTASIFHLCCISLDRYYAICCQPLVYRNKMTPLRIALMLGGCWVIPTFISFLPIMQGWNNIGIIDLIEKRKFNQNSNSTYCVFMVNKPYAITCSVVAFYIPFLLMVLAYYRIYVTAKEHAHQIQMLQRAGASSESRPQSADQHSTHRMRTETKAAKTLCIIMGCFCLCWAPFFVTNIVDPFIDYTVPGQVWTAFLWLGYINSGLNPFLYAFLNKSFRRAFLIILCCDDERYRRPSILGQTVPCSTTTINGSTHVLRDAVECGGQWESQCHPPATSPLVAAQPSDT
Sequence of Acetylcholinesterase (Electrophorus electricus) (O42275 24-633 limits assumed): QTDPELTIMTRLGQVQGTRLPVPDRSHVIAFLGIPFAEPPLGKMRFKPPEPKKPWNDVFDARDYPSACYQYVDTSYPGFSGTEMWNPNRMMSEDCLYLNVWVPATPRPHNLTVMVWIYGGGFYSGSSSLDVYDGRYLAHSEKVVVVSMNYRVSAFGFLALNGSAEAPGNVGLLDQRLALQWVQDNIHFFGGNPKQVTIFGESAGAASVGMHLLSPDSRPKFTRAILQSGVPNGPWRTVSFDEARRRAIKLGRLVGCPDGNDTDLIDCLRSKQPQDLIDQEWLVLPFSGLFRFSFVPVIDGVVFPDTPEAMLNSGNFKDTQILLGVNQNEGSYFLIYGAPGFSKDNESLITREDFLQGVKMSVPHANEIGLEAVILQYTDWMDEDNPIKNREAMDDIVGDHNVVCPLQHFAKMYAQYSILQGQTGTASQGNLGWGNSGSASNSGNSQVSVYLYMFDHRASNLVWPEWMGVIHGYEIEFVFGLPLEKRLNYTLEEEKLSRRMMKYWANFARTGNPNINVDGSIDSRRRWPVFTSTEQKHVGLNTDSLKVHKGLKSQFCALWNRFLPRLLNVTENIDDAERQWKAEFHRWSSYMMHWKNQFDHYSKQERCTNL

| Compound | inhibition [2] | inhibition [3] | inhibition (Acetylcholinesterase [5]) | also measured |
| --- | --- | --- | --- | --- |
| Nc1ccc(C(=O)CCC2CCN(CC3CCCCC3)CC2)c(OCCF)c1 | 100% | 27% | 79% | IC50 (Acetylcholinesterase [1]): 318 nM; Ki [4]: 39.9 nM |
| COc1cc(O)c(Cl)cc1C(=O)CCC1CCN(CC2CCCCC2)CC1 | 76% | 2% | 78% | – |
| COc1cc(N)ccc1C(=O)CCC1CCN(CC2CCCCC2)CC1 | 96% | 10% | – | inhibition (Acetylcholinesterase [6]): 97% |
| COc1c(C(=O)CCC2CCN(CC3CCCCC3)CC2)cc(F)c(N)c1Br | 80% | 8% | 85% | IC50 (Acetylcholinesterase [1]): 309 nM |
| CC(=O)Nc1cc(O)c(C(=O)CCC2CCN(CC3CCCCC3)CC2)cc1Cl | 47% | 8% | 94% | IC50 (Acetylcholinesterase [1]): 57.3 nM |
| COc1cc(N)c(F)cc1C(=O)CCC1CCN(CC2CCCCC2)CC1 | 102% | 68% | 96% | Activity [7]: 66%; Activity [8]: 100%; inhibition [9]: 22%; Emax [10]: 67.3%; Emax [11]: 19.7%; Activity [12]: Dose-dependent-effect; EC50 [12]: 23 nM; inhibition [13]: 65% |
| CCOc1cc(N)c(Cl)cc1C(=O)CCC1CCN(CC2CCCCC2)CC1 | 103% | 86% | 69% | – |
| COc1cc(N)c(Cl)cc1C(=O)CCC1CCN(CC2CCCCC2)CC1 | – | – | – | inhibition ([2]; tested as the 2H-labelled form): 98%; inhibition ([3]; tested as the 2H-labelled form): 29%; inhibition (Acetylcholinesterase [5]; tested as the 2H-labelled form): 92% |
| COc1cc(N)c(I)cc1C(=O)CCC1CCN(CC2CCCCC2)CC1 | 103% | 36% | – | inhibition (Acetylcholinesterase [6]): 88% |
| Nc1cc(OCCF)c(C(=O)CCC2CCN(CC3CCCCC3)CC2)cc1Cl | 102% | 78% | 60% | – |
| CCOc1cc(N)c(I)cc1C(=O)CCC1CCN(CC2CCCCC2)CC1 | 103% | 65% | 51% | Ki [4]: 86 nM |
